ChEMBL document CHEMBL4196230, “Design, Synthesis, and Blood-Brain Barrier Transport Study of Pyrilamine Derivatives as Histone Deacetylase Inhibitors” (ACS Med Chem Lett, 2018)
Each block holds one compound with its values, some of them ahead of it. Activity calls are given as the source filed them. The rule behind the calls is not given here.

How the values were obtained:
[1] = target: T1, Protein deacetylase HDAC6 (Mus musculus) (UniProt Q9Z2V5); test: Inhibition of mouse HDAC6 expressed in 293T cells at 100 uM using Ac-KGLGK(Ac)-MCA as substrate measured after 30 mins by fluorescence assay relative to control
T1 sequence (whole entry): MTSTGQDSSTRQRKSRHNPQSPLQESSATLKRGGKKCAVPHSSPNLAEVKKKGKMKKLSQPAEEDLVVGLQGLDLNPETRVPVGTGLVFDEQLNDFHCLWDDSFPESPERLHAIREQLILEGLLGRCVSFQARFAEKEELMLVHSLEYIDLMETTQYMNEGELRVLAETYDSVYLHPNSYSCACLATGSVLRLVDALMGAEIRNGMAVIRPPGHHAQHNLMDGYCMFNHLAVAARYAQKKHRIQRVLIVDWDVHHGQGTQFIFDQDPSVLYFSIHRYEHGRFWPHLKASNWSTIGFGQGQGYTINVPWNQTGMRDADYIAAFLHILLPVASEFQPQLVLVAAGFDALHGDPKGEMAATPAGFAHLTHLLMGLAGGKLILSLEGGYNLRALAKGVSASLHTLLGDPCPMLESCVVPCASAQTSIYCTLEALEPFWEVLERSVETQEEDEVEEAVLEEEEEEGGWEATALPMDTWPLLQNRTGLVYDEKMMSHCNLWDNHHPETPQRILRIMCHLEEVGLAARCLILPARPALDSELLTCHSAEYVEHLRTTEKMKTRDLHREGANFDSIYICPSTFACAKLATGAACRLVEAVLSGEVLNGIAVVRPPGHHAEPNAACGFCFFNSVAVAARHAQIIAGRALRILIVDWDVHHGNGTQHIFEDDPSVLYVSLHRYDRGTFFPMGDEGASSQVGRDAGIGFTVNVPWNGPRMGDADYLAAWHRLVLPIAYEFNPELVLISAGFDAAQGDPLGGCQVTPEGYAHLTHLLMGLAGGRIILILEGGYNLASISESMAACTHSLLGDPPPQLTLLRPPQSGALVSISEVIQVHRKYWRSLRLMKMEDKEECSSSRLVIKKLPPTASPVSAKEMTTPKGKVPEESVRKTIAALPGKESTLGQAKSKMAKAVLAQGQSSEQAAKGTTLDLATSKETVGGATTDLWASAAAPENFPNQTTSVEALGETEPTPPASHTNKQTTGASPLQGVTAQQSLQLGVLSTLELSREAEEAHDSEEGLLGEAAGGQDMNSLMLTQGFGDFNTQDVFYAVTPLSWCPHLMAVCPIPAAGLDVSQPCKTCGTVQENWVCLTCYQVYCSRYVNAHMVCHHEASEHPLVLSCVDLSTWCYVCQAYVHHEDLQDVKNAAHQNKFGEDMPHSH

[2] = Substrate activity at PYSOCA in human CMEC/D3 cells assessed as transporter-mediated drug uptake measured for 2 mins at 37degC in presence of clonidine; format: ADME, cell-based
[3] = Substrate activity at PYSOCA in human CMEC/D3 cells assessed as transporter-mediated drug uptake measured for 2 mins at 37degC in presence of choline; format: ADME, cell-based
[4] = Substrate activity at PYSOCA in human CMEC/D3 cells assessed as transporter-mediated drug uptake measured for 2 mins at 37degC in presence of varenicline; format: ADME, cell-based
[5] = Substrate activity at PYSOCA in human CMEC/D3 cells assessed as transporter-mediated drug uptake measured for 2 mins at 37degC in presence of tramadol; format: ADME, cell-based
[6] = target: Histone deacetylase (Homo sapiens) (UniProt Q13547+O15379+Q9UBN7+Q92769+Q9UQL6+Q8WUI4+Q9BY41+Q96DB2+P56524+Q9UKV0+Q969S8); settings: at 10 µM
[7] = Substrate activity at PYSOCA in human CMEC/D3 cells assessed as transporter-mediated drug uptake measured for 2 mins at 37degC in presence of MPP+; format: ADME, cell-based
[8] = Substrate activity at PYSOCA in human CMEC/D3 cells assessed as transporter-mediated drug uptake clearance assessed per mg protein at 37degC; format: ADME, cell-based
Method in brief: (§1)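 Uptake by hCMEC/D3 cells followed over time at 37 °C or 4 °C. Clearance was calculated from the initial linear slope, expressed per mg protein. Mean ± S.E., n = 4.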

[9] = Substrate activity at PYSOCA in human CMEC/D3 cells assessed as transporter-mediated drug uptake clearance assessed per mg protein at 4degC measured after 30 mins; format: ADME, cell-based; settings: 0.5 h; method in brief: as §1
[10] = Substrate activity at PYSOCA in human CMEC/D3 cells assessed as transporter-mediated drug uptake measured for 2 mins at 37degC in presence of diphenhydramine; format: ADME, cell-based
Method in brief: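 Uptake by hCMEC/D3 cells was measured at various substrate concentrations, at 37 °C for 2 min, with or without diphenhydramine (100 µM). Data were analysed by Michaelis-Menten and Lineweaver-Burk plots using nonlinear least-squares regression (Eqs. 1 and 2). Mean ± S.E., n = 4.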

[11] = Substrate activity at PYSOCA in human CMEC/D3 cells assessed as transporter-mediated drug uptake measured for 2 mins at 37degC in presence of decynium-22; format: ADME, cell-based
[12] = Substrate activity at PYSOCA in human CMEC/D3 cells assessed as transporter-mediated drug uptake measured for 2 mins at 37degC in presence of L-carnitine; format: ADME, cell-based
[13] = Substrate activity at PYSOCA in human CMEC/D3 cells assessed as transporter-mediated drug uptake measured for 2 mins at 37degC in presence of memantine; format: ADME, cell-based
[14] = Substrate activity at PYSOCA in human CMEC/D3 cells assessed as transporter-mediated drug uptake measured for 2 mins at 37degC in presence of pyrilamine; format: ADME, cell-based
[15] = Substrate activity at PYSOCA in human CMEC/D3 cells assessed as transporter-mediated drug uptake measured for 2 mins at 37degC in presence of TEA; format: ADME, cell-based

Structure (SMILES): CC(/C=C/C(=O)NO)=C\[C@@H](C)C(=O)c1ccc(N(C)C)cc1
- inhibition [1]: 98%

Structure (SMILES): COc1ccc(CN(CCN(C)C)c2ccc(C(=O)Nc3cc(-c4cccs4)ccc3N)cn2)cc1
- inhibition [1]: 15%

Structure (SMILES): COc1ccc(CN(CCN(C)C)c2ccc(C(=O)Nc3cc(I)ccc3N)cn2)cc1
- inhibition [1]: 16%

Structure (SMILES): COc1ccc(CN(CCN(C)C)c2ccc(C(=O)Nc3cc(-c4ccco4)ccc3N)cn2)cc1
- inhibition [1]: 15%

Further lines, results first:

- Activity [2]: Active
- Activity [3]: Active
- inhibition [1]: 18%
- Activity [4]: Active
- Activity [5]: Active
- inhibition [6]: Active
- Activity [7]: Active
- CL [8]: 1.26 µL/min
- Activity [9]: Active
- Activity [10]: Active
- Activity [11]: Active
- Activity [12]: Active
- Activity [13]: Active
- Activity [14]: Active
- Activity [15]: Active
Structure (SMILES): CC(=O)Nc1ccc(C(=O)Nc2ccccc2N)cc1 [TACEDINALINE]

- inhibition [1]: 14%
Structure (SMILES): COc1ccc(CN(CCN(C)C)c2ccc(C(=O)Nc3cc(-c4ccccc4)ccc3N)cn2)cc1

- inhibition [1]: 7%
Structure (SMILES): COc1ccc(CN(CCN(C)C)c2ccc(C(=O)Nc3cc(Cl)ccc3N)cn2)cc1

- inhibition [1]: 21%
Structure (SMILES): COc1ccc(CN(CCN(C)C)c2ccc(C(=O)Nc3cc(Br)ccc3N)cn2)cc1
